# In ChEMBL document CHEMBL4118192, “BET bromodomain ligands: Probing the WPF shelf to improve BRD4 bromodomain affinity and metabolic stability” (Bioorg Med Chem, 2018):
# What was measured:
# 786-0 = experiment: Growth inhibition of human 786-0 cells after 48 hrs by sulforhodamine B assay; assay type: functional; details: 786-0, 48 h
# Summary of the method: (§1)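 NCI-60 panel screen. Cells were exposed for 48 h at five concentrations between 10 nM and 100 μM. Cellular protein was read by sulforhodamine B staining, and GI50 and total growth inhibition (TGI) concentrations were derived.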
# NCI-H23 = experiment: Growth inhibition of human NCI-H23 cells at 10 uM after 48 hrs by sulforhodamine B assay relative to control; assay type: functional; details: NCI-H23, 48 h, read-out: GI
# Summary of the method: (§2)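 NCI-60 human cancer cell line screen, single-dose pass: cells exposed to 10 μM for 48 h. Cellular protein content read out by sulforhodamine B staining, and growth inhibition expressed relative to untreated control.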
# U-251 = experiment: Growth inhibition of human U251 cells at 10 uM after 48 hrs by sulforhodamine B assay relative to control; assay type: functional; details: U-251, 48 h, read-out: GI
# Summary of the method: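 NCI-60 human cancer cell line screen, single dose of 10 μM for 48 h. Cellular protein content read by sulforhodamine B staining; growth inhibition expressed relative to untreated control.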
# IGROV-1 = experiment: Growth inhibition of human IGROV1 cells at 10 uM after 48 hrs by sulforhodamine B assay relative to control; assay type: functional; details: IGROV-1, 48 h, read-out: GI
# Summary of the method: (§3)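 NCI-60 single-dose screen at 10 μM for 48 h. Percent growth inhibition was measured by sulforhodamine B staining of cellular protein.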
# MCF7 = experiment: Growth inhibition of human MCF7 cells after 48 hrs by SRB assay; assay type: functional; details: MCF7, 48 h
# Summary of the method: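 In-house assay. Cells were seeded into 96-well plates at a density for exponential growth and treated with a concentration range for 48 h. They were then fixed in 10% (w/v) TCA and stained with sulforhodamine B. The 50% growth-inhibitory concentration relative to control cells was calculated as the mean of three repeats ± standard deviation.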
# OVCAR-3 = experiment: Growth inhibition of human OVCAR3 cells after 48 hrs by sulforhodamine B assay; assay type: functional; details: OVCAR-3, 48 h
# Summary of the method: (§4)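 NCI-60 panel follow-up: five concentrations from 10 nM to 100 μM, 48 h exposure. Growth read by sulforhodamine B protein staining. GI50 derived from the concentration-response, with the concentration for total growth inhibition (TGI) also recorded when below 100 μM.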
# PC-3 = experiment: Growth inhibition of human PC3 cells after 48 hrs by sulforhodamine B assay; assay type: functional; details: PC-3, 48 h; summary of the method: as §4
# UACC-62 = experiment: Growth inhibition of human UACC62 cells after 48 hrs by sulforhodamine B assay; assay type: functional; details: UACC-62, 48 h
# Summary of the method: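 NCI-60 panel cells treated at five concentrations from 10 nM to 100 μM for 48 h. Read-out by sulforhodamine B protein stain. GI50 and total growth inhibition (TGI, if below 100 μM) taken from the concentration-response data.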
# NCI-H460 = experiment: Growth inhibition of human NCI-H460 cells at 10 uM after 48 hrs by sulforhodamine B assay relative to control; assay type: functional; details: NCI-H460, 48 h, read-out: GI; summary of the method: as §2
# K562 = experiment: Growth inhibition of human K562 cells at 10 uM after 48 hrs by sulforhodamine B assay relative to control; assay type: functional; details: K562, 48 h, read-out: GI; summary of the method: as §3
# LOX IMVI = experiment: Growth inhibition of human LOXIMVI cells at 10 uM after 48 hrs by sulforhodamine B assay relative to control; assay type: functional; details: read-out: GI; summary of the method: as §3
# RXF 393 = experiment: Growth inhibition of human RXF393 cells at 10 uM after 48 hrs by sulforhodamine B assay relative to control; assay type: functional; details: RXF 393, 48 h, read-out: GI; summary of the method: as §2
# [1] = biological target: Histone acetyltransferase KAT2B (Homo sapiens) (UniProt Q92831); experiment: Inhibition of human partial length PCAF (G715 to D831 residues) expressed in bacterial expression system assessed as residual activity at 1 uM by BROMOscan assay relative to control
# [2] = biological target: Bromodomain-containing protein 2 (Homo sapiens) (UniProt P25440); experiment: Inhibition of human partial length BRD2 bromodomain 1 (K71 to N194 residues) expressed in bacterial expression system assessed as residual activity at 1 uM by BROMOscan assay relative to control
# Bromodomain-containing protein 2 (Homo sapiens), sequence (P25440 whole entry, looked up, the tested form may be a part): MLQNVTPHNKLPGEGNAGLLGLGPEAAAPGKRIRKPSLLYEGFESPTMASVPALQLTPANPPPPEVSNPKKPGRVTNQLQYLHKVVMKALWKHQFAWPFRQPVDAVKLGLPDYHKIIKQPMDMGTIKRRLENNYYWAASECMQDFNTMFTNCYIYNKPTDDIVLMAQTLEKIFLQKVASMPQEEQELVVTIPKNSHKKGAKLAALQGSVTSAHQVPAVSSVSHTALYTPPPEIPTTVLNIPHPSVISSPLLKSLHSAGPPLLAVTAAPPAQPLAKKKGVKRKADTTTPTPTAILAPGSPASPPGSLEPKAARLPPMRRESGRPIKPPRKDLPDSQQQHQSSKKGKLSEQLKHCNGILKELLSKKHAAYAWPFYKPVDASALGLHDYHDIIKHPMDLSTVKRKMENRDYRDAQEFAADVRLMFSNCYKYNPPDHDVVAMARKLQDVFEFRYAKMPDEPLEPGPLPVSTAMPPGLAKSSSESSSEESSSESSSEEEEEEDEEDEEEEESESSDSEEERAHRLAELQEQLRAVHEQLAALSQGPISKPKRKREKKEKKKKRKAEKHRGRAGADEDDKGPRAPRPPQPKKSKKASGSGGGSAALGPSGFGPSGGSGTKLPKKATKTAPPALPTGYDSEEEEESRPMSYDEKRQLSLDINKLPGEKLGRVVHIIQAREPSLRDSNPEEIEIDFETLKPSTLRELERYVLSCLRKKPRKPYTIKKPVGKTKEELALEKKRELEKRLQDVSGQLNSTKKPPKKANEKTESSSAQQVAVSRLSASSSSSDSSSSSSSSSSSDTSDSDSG
# [3] = biological target: Bromodomain testis-specific protein (Homo sapiens) (UniProt Q58F21); experiment: Inhibition of human partial length BRDT bromodomain 1 (N21 to E137 residues) expressed in bacterial expression system assessed as residual activity at 1 uM by BROMOscan assay relative to control
# [4] = biological target: Bromodomain-containing protein 4 (Homo sapiens, UniProt O60885); experiment: Inhibition of human partial length BRD4 bromodomain 1 (N44 to E168 residues) expressed in bacterial expression system assessed as residual activity at 1 uM by BROMOscan assay relative to control
# [5] = biological target: Bromodomain and WD repeat-containing protein 1 (Homo sapiens) (UniProt Q9NSI6); experiment: Inhibition of human partial length WDR9 bromodomain 2 (A1310 to E1430 residues) expressed in bacterial expression system assessed as residual activity at 1 uM by BROMOscan assay relative to control
# [6] = Intrinsic clearance in human liver microsomes at 3 uM; assay type: ADME, microsome; details: read-out: CLH
# [7] = biological target: Bromodomain-containing protein 3 (Homo sapiens) (UniProt Q15059); experiment: Inhibition of human partial length BRD3 bromodomain 1 (P24 to E144 residues) expressed in bacterial expression system assessed as residual activity at 1 uM by BROMOscan assay relative to control
# Bromodomain-containing protein 3 (Homo sapiens), sequence (Q15059 2-726 limits assumed): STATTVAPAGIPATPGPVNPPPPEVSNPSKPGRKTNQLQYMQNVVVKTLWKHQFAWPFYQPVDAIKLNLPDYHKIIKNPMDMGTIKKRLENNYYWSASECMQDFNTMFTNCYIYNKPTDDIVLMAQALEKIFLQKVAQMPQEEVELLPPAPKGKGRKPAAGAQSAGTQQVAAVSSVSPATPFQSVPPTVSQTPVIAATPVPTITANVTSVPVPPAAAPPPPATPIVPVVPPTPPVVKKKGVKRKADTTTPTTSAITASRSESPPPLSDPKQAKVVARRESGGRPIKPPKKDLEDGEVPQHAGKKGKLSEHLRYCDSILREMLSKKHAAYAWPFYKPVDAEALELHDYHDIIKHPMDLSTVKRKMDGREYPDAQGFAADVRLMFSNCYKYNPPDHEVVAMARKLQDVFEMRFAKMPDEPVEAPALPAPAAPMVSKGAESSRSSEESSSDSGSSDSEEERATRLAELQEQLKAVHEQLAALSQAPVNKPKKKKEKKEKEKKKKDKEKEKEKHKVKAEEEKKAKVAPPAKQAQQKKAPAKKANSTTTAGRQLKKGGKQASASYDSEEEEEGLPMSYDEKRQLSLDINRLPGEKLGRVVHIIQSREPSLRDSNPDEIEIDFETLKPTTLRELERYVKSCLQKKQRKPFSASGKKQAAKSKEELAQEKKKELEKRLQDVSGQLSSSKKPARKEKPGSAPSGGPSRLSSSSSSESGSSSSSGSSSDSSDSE
# [8] = biological target: Bromodomain-containing protein 9 (Homo sapiens) (UniProt Q9H8M2); experiment: Inhibition of human partial length BRD9 (R130 to V259 residues) expressed in bacterial expression system assessed as residual activity at 1 uM by BROMOscan assay relative to control
# HCC 2998 = experiment: Growth inhibition of human HCC2998 cells after 48 hrs by sulforhodamine B assay; assay type: functional; details: HCC 2998, 48 h; summary of the method: as §1
# [9] = Apparent half life in human liver microsomes at 3 uM; assay type: ADME, microsome; details: read-out: t1/2(app)
# Malme-3M = experiment: Growth inhibition of human MALME-3M cells after 48 hrs by sulforhodamine B assay; assay type: functional; summary of the method: as §1
# [10] = biological target: CREB-binding protein (Homo sapiens) (UniProt Q92793); experiment: Inhibition of human partial length CREBBP (R1081 to G1197 residues) expressed in bacterial expression system assessed as residual activity at 1 uM by BROMOscan assay relative to control
# [11] = biological target: SWI/SNF-related matrix-associated actin-dependent regulator of chromatin subfamily A member 4 (Homo sapiens) (UniProt P51532); experiment: Inhibition of human partial length SMARCA4 (A1448 to S1575 residues) expressed in bacterial expression system assessed as residual activity at 1 uM by BROMOscan assay relative to control
# SWI/SNF-related matrix-associated actin-dependent regulator of chromatin subfamily A member 4 (Homo sapiens), sequence (P51532 whole entry, the tested form may be a part): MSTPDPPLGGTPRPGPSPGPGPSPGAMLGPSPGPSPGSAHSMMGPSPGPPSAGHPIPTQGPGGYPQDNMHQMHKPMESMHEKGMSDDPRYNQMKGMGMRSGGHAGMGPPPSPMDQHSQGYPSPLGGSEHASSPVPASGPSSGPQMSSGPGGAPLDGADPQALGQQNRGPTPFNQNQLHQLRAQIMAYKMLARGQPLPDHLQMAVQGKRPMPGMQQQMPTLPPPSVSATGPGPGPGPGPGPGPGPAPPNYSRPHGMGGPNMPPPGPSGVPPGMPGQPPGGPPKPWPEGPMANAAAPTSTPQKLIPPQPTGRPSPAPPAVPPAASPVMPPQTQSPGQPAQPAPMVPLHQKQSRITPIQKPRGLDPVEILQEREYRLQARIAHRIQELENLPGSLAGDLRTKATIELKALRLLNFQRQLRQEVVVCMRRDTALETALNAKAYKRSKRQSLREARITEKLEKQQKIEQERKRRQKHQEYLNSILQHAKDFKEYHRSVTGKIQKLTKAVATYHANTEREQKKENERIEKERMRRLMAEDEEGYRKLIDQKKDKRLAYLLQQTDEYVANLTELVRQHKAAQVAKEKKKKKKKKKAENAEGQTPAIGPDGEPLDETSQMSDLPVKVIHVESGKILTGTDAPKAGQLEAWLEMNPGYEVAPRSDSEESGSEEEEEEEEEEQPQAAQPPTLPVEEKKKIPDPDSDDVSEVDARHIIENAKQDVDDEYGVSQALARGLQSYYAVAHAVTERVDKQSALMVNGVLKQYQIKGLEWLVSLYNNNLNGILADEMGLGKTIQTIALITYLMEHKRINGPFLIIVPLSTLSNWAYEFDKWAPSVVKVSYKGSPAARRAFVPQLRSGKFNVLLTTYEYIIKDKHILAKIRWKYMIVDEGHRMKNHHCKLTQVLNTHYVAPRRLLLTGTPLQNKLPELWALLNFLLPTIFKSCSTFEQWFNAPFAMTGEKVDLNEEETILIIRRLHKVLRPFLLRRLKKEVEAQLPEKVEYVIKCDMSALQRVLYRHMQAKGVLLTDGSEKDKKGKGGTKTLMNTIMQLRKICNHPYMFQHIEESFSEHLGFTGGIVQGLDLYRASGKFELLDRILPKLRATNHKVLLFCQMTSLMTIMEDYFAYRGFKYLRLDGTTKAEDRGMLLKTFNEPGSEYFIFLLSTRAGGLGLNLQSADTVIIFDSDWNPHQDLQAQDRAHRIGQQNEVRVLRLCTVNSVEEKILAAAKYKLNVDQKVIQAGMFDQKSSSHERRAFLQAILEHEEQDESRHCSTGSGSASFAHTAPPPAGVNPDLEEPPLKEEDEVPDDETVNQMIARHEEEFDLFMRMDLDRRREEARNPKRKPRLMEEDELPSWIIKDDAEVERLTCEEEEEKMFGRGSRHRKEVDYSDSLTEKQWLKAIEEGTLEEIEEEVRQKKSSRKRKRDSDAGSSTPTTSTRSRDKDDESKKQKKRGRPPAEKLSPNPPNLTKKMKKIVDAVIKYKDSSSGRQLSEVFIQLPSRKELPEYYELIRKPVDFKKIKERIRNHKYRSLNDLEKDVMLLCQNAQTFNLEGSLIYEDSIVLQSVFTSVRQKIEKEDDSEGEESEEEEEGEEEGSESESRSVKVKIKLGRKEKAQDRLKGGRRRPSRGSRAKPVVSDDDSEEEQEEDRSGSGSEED
# Peregrin (Homo sapiens) = Peregrin (Homo sapiens) (UniProt P55201); experiment: Inhibition of human partial length BRPF1 (E627 to G740 residues) expressed in bacterial expression system assessed as residual activity at 1 uM by BROMOscan assay relative to control
# [12] = biological target: ATPase family AAA domain-containing protein 2B (Homo sapiens) (UniProt Q9ULI0); experiment: Inhibition of human partial length ATAD2B (Q955 to R1082 residues) expressed in bacterial expression system assessed as residual activity at 1 uM by BROMOscan assay relative to control
# ATPase family AAA domain-containing protein 2B (Homo sapiens), sequence (Q9ULI0 whole entry, the tested form may be a part): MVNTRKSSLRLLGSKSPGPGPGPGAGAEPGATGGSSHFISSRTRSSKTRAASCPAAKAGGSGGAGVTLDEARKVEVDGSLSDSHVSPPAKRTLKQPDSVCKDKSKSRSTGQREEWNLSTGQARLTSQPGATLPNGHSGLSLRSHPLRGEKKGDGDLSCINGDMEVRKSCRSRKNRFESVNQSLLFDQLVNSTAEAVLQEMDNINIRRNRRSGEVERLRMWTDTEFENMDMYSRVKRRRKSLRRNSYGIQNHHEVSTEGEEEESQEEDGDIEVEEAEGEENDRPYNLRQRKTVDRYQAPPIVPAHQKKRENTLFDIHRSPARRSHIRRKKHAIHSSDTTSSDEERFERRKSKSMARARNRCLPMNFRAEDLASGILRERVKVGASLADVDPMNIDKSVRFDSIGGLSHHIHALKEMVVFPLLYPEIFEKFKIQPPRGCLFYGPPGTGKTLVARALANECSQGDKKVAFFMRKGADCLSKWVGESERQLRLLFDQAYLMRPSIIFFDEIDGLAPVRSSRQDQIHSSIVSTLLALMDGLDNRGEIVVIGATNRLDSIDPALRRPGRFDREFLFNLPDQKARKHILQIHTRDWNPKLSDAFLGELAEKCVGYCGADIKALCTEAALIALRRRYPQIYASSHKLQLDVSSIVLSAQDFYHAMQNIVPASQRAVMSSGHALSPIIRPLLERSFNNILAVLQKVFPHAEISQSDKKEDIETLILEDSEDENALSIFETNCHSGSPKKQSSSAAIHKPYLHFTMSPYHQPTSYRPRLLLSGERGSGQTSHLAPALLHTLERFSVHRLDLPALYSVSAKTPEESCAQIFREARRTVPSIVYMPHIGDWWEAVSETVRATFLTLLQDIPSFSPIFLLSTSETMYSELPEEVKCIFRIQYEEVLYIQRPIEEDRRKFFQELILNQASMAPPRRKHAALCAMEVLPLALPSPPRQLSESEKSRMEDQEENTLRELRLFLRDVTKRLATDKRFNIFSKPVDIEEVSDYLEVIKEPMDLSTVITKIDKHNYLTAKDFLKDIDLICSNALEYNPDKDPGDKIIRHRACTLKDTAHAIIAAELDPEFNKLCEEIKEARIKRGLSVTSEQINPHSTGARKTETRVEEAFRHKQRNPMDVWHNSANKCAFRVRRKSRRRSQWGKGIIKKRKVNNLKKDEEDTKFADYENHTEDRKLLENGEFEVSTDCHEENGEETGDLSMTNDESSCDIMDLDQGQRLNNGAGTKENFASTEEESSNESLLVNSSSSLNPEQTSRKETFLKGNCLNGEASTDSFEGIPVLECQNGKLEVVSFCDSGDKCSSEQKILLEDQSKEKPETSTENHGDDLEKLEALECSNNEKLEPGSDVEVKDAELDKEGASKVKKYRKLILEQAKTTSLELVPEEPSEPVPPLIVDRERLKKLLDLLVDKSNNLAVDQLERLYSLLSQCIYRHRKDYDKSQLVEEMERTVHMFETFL
smiles,measurement,setting,value
COc1ccccc1S(=O)(=O)Nc1ccc2c(c1)CN(C)C(=O)N2,GI50,786-0,12 µM
same,inhibition of growth at 10 µM,NCI-H23,43.3%
same,inhibition of growth at 10 µM,U-251,50%
same,inhibition of growth at 10 µM,IGROV-1,76%
same,GI50,MCF7,1500 nM
same,GI50,OVCAR-3,4 µM
same,TGI,OVCAR-3,87.1 µM
same,GI50,PC-3,28.2 µM
same,GI50,UACC-62,700 nM
same,inhibition of growth at 10 µM,NCI-H460,44.2%
same,inhibition of growth at 10 µM,K562,71.4%
same,inhibition of growth at 10 µM,LOX IMVI,70.9%
same,inhibition of growth at 10 µM,RXF 393,26.7%
Cc1noc(C)c1-c1cc(O)cc(C(O)c2ccccc2)c1 (stereo unspecified),Activity,[1],93%
same,GI50,786-0,27.1 µM
same,inhibition of growth at 10 µM,NCI-H23,31.9%
same,Activity,[2],1.4%
same,Activity,[3],8.8%
same,inhibition of growth at 10 µM,IGROV-1,54%
same,Activity,[4],3.7%
same,GI50,MCF7,1250 to 1700 nM
same,Activity,[5],100%
same,microsomal CLint at 3 µM,[6],34.8 µL/min/mg
same,GI50,OVCAR-3,6.64 µM
same,Activity,[7],0.5%
same,Activity,[8],100%
same,GI50,HCC 2998,8.55 µM
same,half-life at 3 µM,[9],39.8 min
same,inhibition of growth at 10 µM,NCI-H460,32.8%
same,GI50,Malme-3M,28.9 µM
same,Activity,[10],43%
same,inhibition of growth at 10 µM,K562,57.9%
same,Activity,[11],100%
same,inhibition of growth at 10 µM,LOX IMVI,72.7%
same,Activity,Peregrin (Homo sapiens),100%
same,Activity,[12],66%
